The text below walks through data of ChEMBL document CHEMBL2203171, “The use of small molecule probes to study spatially separated stimulus-induced signaling pathways” (Bioorg Med Chem Lett, 2012).

The source made the active and inactive calls. No cut-off for these calls is given here.

In test [1] the target is T1, Toll-like receptor 3 (Mus musculus) (UniProt Q99MB1).
T1 sequence (whole entry): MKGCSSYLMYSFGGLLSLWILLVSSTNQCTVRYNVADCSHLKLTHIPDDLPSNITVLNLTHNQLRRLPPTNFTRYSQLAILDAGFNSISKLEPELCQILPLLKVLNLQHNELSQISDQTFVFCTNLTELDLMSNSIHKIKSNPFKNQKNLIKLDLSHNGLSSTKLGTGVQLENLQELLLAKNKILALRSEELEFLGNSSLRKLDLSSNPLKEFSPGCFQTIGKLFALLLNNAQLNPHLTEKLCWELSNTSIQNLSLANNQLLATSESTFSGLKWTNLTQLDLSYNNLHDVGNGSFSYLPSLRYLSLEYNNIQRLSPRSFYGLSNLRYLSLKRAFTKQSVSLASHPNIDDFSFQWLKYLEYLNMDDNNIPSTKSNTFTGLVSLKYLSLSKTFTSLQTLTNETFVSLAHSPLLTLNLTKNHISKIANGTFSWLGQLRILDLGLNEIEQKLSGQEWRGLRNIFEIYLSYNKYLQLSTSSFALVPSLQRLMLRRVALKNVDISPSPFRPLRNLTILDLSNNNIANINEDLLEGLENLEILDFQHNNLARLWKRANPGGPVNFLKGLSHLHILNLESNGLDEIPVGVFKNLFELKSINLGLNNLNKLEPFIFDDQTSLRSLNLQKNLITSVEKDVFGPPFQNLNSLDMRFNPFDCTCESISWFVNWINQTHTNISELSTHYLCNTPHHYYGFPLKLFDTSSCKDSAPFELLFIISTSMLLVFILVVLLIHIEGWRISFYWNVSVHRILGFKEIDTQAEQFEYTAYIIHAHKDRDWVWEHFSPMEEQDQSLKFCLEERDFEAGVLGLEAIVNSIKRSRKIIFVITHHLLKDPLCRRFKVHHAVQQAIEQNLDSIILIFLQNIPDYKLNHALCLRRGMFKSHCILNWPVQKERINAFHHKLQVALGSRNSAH
The test is described as follows: Inhibition of TRIF recruitment to TLR3 in C57BL/6 mouse BMDM cells assessed as inhibition of pI:pC-induced p38 MAPK activity up to 90 mins. The class given is cell-based. The essentials: (§1)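 Bone marrow macrophages from C57BL/6 mice, grown in 70% growth medium (DMEM, 10% FBS) plus 30% L929-conditioned medium and given fresh medium 12-14 h before stimulation. Stimuli: IL-1 40 ng/ml, HKSA ~10^8 cfu/ml, pI:pC 50 μg/ml or CpG 10 μg/ml, ± compound at 10 μM (final) added from a 200x DMSO stock. IκBα and p38 profiled by immunoblot. Three independent experiments, quantitated and normalized.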

In test [2] the target is T2, Interleukin-1 receptor type 1 (Mus musculus) (UniProt P13504).
T2 sequence (whole entry): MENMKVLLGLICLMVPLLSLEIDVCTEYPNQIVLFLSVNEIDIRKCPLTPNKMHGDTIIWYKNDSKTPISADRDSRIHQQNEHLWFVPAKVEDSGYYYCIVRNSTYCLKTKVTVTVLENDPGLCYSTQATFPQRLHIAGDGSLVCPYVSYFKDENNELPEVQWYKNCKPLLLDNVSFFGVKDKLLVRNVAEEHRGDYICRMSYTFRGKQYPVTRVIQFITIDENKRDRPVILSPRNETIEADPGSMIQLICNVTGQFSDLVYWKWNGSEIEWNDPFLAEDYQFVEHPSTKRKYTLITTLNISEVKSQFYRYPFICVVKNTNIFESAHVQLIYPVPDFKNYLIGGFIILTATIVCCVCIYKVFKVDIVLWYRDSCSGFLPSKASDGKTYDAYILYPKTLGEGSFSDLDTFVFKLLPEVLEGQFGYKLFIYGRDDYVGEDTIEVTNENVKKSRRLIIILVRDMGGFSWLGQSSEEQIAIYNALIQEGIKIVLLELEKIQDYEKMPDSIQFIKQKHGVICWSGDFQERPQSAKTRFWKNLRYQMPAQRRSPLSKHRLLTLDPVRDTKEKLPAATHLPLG
The test is described as follows: Inhibition of MyD88 recruitment to IL-1R in C57BL/6 mouse BMDM cells assessed as inhibition of IL-1-induced IkappaBalpha degradation up to 90 mins by Western blot analysis. Format: cell-based. In outline:
as §1

In the case of `O=C(CCCCCN1C(=O)C=CC1=O)Oc1ccc2cc(C(C(=O)NCc3ccccc3)N(C(=O)Cc3ccc4c(c3)OCO4)C3CC3)ccc2c1` (configuration not stated), the inhibition entry in test [1] is “inactive”. In addition, the inhibition entry in test [2] is “Active”.
